MrgX1 antagonist = human MrgX1 receptor antagonism, primary screen; Q96LB2; MRGX1-HEK293 calcium flux, Fluo-4, BAM8-22 antagonism; stronger effect = lower value; B-score at 10 µM; 1.3% of 310,000 active; AID 588676;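 active = calcium-response B-score plate-corrected more than 3 library SD below zero, starting fluorescence within 5 deviations, no agonist response on first addition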;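 note: peak minus trough fluorescence over baseline after final BAM8-22 challenge near maximal dose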
Target sequence (Q96LB2 whole entry, looked up): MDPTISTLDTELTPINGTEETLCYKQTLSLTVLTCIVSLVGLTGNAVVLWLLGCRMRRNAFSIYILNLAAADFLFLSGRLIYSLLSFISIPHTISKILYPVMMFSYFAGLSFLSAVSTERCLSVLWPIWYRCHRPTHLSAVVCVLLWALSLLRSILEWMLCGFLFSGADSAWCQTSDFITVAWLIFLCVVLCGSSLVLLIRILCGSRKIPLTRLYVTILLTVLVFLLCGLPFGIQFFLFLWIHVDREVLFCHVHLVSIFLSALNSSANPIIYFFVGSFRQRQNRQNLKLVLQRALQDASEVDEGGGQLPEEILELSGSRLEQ
RGS4 pot = potentiators or activators of RGS4; 0.92% of 310,000 active; AID 463111; B-score at 10 µM; HEK293 M3R/inducible RGS4, carbachol calcium flux Fluo4; stronger effect = lower value;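 active = B-score of the integrated calcium signal more than 4 SD below the library mean, with starting fluorescence not abnormally high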;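 note: negative B-score means reduced calcium response which marks RGS4 activation or potentiation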
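System – HEK293 FlpIn-TREx cells, stable M3R, doxycycline-inducible RGS4 · Reagent – ECmax carbachol challenge · Times – compound preincubation 20 min at room temperature before agonist · Technique – Fluo4 fluorescence kinetic imaging of calcium · Measure – B score of integrated Fluo4 ratio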
MrgX1 PAM = allosterically activates human MrgX1 receptor signaling; MrgX1-HEK293, Fluo-4 calcium flux, FDSS; stronger effect = higher value; B-score at 10 µM; 0.63% of 310,000 active;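 active = plate-corrected calcium response at least 3 library SD above typical, normal starting fluorescence, not activating the receptor alone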;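 note: compound read alongside a low EC10 to EC30 dose of BAM8-22 agonist; peak minus trough fluorescence over baseline measured at the second addition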
RGS4 inh = inhibitors of human RGS4. P49798. HEK293 M3R/RGS4 inducible, Fluo-4 calcium flux; stronger effect = higher value; triggered by carbachol at its EC20. B-score at 10 µM. 0.45% of 310,000 active. AID 463165;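 active = B-score, a plate-corrected calcium signal, over three deviations above library mean, with baseline fluorescence within five deviations of library mean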;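 note: RGS4 expression induced by doxycycline in cells with stable M3 receptor; B-score is computed from the integrated fluorescence ratio over baseline after carbachol; higher B-score means a larger calcium signal and so more RGS4 inhibition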
Target sequence (P49798 whole entry, looked up): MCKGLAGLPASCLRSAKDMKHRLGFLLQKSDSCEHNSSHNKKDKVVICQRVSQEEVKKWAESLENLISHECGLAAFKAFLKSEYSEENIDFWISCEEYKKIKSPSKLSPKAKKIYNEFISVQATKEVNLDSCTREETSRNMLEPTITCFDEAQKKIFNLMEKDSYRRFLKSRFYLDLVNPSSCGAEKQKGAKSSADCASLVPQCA
MrgX1 agonist = activates human MrgX1 receptor signaling | MrgX1-HEK293 cells, Fluo-4 calcium fluorescence, agonist mode; stronger effect = higher value | B-score at 10 µM | 0.44% of 310,000 active | AID 588627;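 active = calcium response B-score plate-corrected fluorescence ratio at least 3 library SD, with starting fluorescence B-score inside 5 SD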
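Assay system: stable human MrgX1 HEK293 cell line. Quantity: 15,000 cells per well. Schedule: cells plated overnight, dye loaded 0.5 h 37 °C, 0.5 h room temperature. Detection: Fluo-4 NW calcium-flux fluorescence, kinetic read. Read-out basis: peak-minus-minimum fluorescence over baseline, converted to B scores. Control set: positive and negative control wells on each plate.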
RGS4 block valid = validation of RGS4 inhibitors. shares compounds with RGS4 inh. HEK293 M3R/RGS4, carbachol calcium Fluo-4 fluorescence; carbachol added at its EC20; 0 = buffer wells, 100 = carbachol control. calcium response, % at 10 µM. 65% of 1,700 active;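 active = duplicate-averaged calcium response above the buffer-only control mean plus 5 SD of those controls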;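 note: integrated fluorescence ratio F max minus min over baseline F0; higher response in RGS4-induced cells means RGS4 inhibition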
RGS4 uninduced = counter-screen for RGS4 inhibitors: effect in non-induced cells | shares compounds with RGS4 inh | HEK293 M3R non-induced, carbachol calcium Fluo-4; submaximal (EC20) carbachol stimulus; buffer wells 0%, carbachol control wells 100% | activity (percent), % at 10 µM | 20% of 1,900 active; call rule not given here;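 note: RGS4 induction absent so cells express M3R without RGS4; higher means more calcium signal and flags a non-specific hit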
M3R basal Ca ctr = second counter-screen for RGS4 inhibitors: non-induced cells without carbachol; 22% of 1,900 active; shares compounds with RGS4 inh; HEK293 M3R/RGS4 non-induced, Fluo-4 calcium, no carbachol; normalised: buffer wells 0%, carbachol wells 100%; calcium response (agonist-mode artifact), % at 10 µM;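 active = duplicate-averaged calcium rise in uninduced cells above buffer wells' mean plus 5 SD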
Of the large screens only hits and unclear results are named; the others gave an inactive call (follow-up assays come after a bar, where shown). An excerpt weighted towards active compounds, which were near 3.5% of everything screened.

COc1cc(C(=O)n2nc(C)cc2C)ccc1O	none
COC(=O)c1cccc(NC(=O)c2ccc3c(c2)C(=O)N(Cc2cccnc2)C3=O)c1	none
CCOc1ccc(-c2c(C(=O)N/N=C/c3ccc(OC(C)C)cc3)nnn2-c2nonc2N)cc1	none | RGS4 uninduced inactive | M3R basal Ca ctr inactive
COc1ccc(C(C[N+](=O)[O-])C2(c3ccc(OC)c(OC)c3)C(=O)c3ccccc3C2=O)cc1 (stereo not given)	RGS4 inh 15.6 | RGS4 block valid 60.5% | RGS4 uninduced 37.0% | M3R basal Ca ctr inactive
CC1CCN(c2nc(N3CCCCC3)nc(N3CCCCC3)n2)CC1	RGS4 inh 8.7 | RGS4 block valid 44% | RGS4 uninduced 55% | M3R basal Ca ctr inactive
COc1cc(NS(=O)(=O)c2ccc(Nc3nc(-c4ccccn4)cs3)cc2)nc(OC)n1	none | RGS4 uninduced inactive | M3R basal Ca ctr inactive
O=c1nc(Nc2ccccc2)sc2ccc([N+](=O)[O-])cc12	none
O=C(N/N=C/c1c[nH]c2ccccc12)C1CC1c1ccccc1 (stereo not given)	RGS4 inh 5.6 | RGS4 block valid 9.5% | RGS4 uninduced 36% | M3R basal Ca ctr 11%
COc1ccc(/C=C/C(=O)c2cc(Cl)cc(Cl)c2O)c(OC)c1	none
CC(Oc1ccc(Cl)cc1Cl)C(=O)Nc1ccc(N2CCN(C)CC2)cc1 (stereo not given)	none
CCOc1ccccc1NC(=O)c1cccc(NC(=O)CC(c2ccccc2)c2ccccc2)c1	RGS4 inh 11 | RGS4 block valid 30% | RGS4 uninduced 36% | M3R basal Ca ctr 16%
NC(=O)N/N=C/c1ccc(-n2nncc2-c2ccc(Cl)cc2)cc1	RGS4 inh 6.2 | RGS4 block valid 20% | RGS4 uninduced 41% | M3R basal Ca ctr inactive
COc1ccc(-c2c(-c3ccc(O)cc3O)n[nH]c2C(F)(F)F)cc1	RGS4 inh 10.4 | RGS4 block valid 35.0% | RGS4 uninduced 35.0% | M3R basal Ca ctr 20.0%
CS(=O)(=O)N(CC(=O)Nc1cccc([N+](=O)[O-])c1)c1ccccc1	none
COc1ccc(CCNc2oc(COc3ccccc3F)nc2C#N)cc1OC	none (no result: RGS4 pot, RGS4 inh)
CCOC(=O)C1=C(C)N=c2s/c(=C\c3ccncc3)c(=O)n2C1c1ccc2c(c1)OCO2 (stereo not given)	RGS4 inh 4.7 | RGS4 block valid 16% | RGS4 uninduced 44% | M3R basal Ca ctr 16%
COc1cccc(C(C[N+](=O)[O-])c2c(C)[nH]n(-c3ccccc3)c2=O)c1 (stereo not given)	RGS4 inh 15, MrgX1 agonist 50 | RGS4 block valid 6.0% | RGS4 uninduced inactive | M3R basal Ca ctr 10%
CN(CC(=O)Nc1cccc(F)c1)C(=O)C1CCN(S(=O)(=O)c2ccc3c(c2)OCCO3)CC1	none
NNc1nc(Nc2ccc([N+](=O)[O-])cc2)nc(N2CCCCCC2)n1	RGS4 inh 5.7 | RGS4 block valid inactive | RGS4 uninduced inactive | M3R basal Ca ctr inactive
Cc1noc(NS(=O)(=O)c2ccc(N/C=C/C(=O)c3ccncc3)cc2)c1C	none | RGS4 block valid inactive | RGS4 uninduced inactive | M3R basal Ca ctr inactive
C/C(CCc1ccc2c(c1)OCO2)=N\N=C(/N)SC1CC(=O)N(c2ccccc2F)C1=O (stereo not given)	none
O=C(Nc1nc2ccccc2[nH]1)NC1CCCCC1	none
O=C(CC1C(=O)NCCN1C(=O)Nc1ccccc1)Nc1ccc(F)cc1 (stereo not given)	none | RGS4 uninduced inactive | M3R basal Ca ctr inactive
CC(=O)CSc1nnc(-c2ccc(S(=O)(=O)N3CCCC3)cc2)n1C	none
CCc1noc(C)c1C(=O)N1CCCC(CCC(=O)NCc2ccc(F)c(F)c2)C1 (stereo not given)	none
Cc1nn(CC(=O)NCc2ccco2)c(C)c1[N+](=O)[O-]	none
CC(=O)C1=C(c2ccccc2)NC(=O)NC1c1ccccc1 (stereo not given)	none
CN1C(=O)CSC1=S	none
CC12CCC(=O)N1C(C(=O)Nc1ccc(F)c(Cl)c1)CS2 (stereo not given)	none
